Reference: PubChem BioAssay
Inconclusive results are not listed. Calls of active or inactive are those of the source.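 Rule for the calls, unless noted: active = viability at or below 27.92% in each of two runs, the all-compound median minus 4 SD; inconclusive = no clear call, values can overlap the other calls; inactive = the rest.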

What was measured:
[1] = OD615 S. cerevisiae growth inhibition, permissive medium, pilot counter-assay, permissive growth control for S. cerevisiae lifespan shortening project (AID 705;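 active = growth inhibition above 25% in both replicates, a cutoff set 3 SD above the mean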); settings: OD615, 24 h, at 10 µM, stronger effect = higher value
In short: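 System – S. cerevisiae with engineered DeaD lifespan system · Buffer or medium – SC raffinose/galactose permissive medium · Schedule – cells pre-grown 4 h, then 24 h compound exposure, 30 °C humidified · Technique – culture turbidity as optical density at 615 nm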

[2] = Restrictive medium S. cerevisiae growth inhibition, OD615, pilot screen of yeast lifespan reduction project, restrictive growth control (AID 706;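 active = growth inhibition above a set limit, 3 SD over mean compound inhibition, in both replicates, cut at about 43% in these data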;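 note: modified DeaD lifespan yeast strain shifted to restrictive glucose medium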); settings: OD615, 48 h, at 10 µM, stronger effect = higher value
In short: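 Material: engineered S. cerevisiae DeaD strain / Medium: glucose-based CSMM-D restrictive medium / Compound: single dose of 10 µM compound final, 0.25% DMSO / Timing: 4 h pre-incubation, 48 h exposure at 30 °C / Technique: OD615 absorbance reading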

[3] = viability gain of MRP-1-high H69AR cells under doxorubicin, pilot screen, MRP-1 activator project, CellTiter-Glo, duplicate (AID 807;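 active = viability increase at or above a cutoff of the median across tested compounds plus 3 SD, cut at about 8.5% in these data, passing the limit was not always enough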;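 note: compound pretreatment 18-22 h then 72 h combined with doxorubicin; 0% = doxorubicin alone and 100% = vehicle without doxorubicin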); settings: H69AR viability with doxorubicin, CellTiter-Glo luminescence; at 10 µM; stronger effect = higher value
[4] = growth suppression of beta-catenin knockout HCT116, pilot screen, human colon tumor cells (AID 823;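 active = cell viability at or below a set limit in both duplicate runs, the limit being the all-compound median minus 4 SD, cut at about 23% in these data, passing the limit was not always enough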;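 note: 0% = wells killed by 20 µM Hyamine and 100% = untreated DMSO cell wells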); settings: CellTiter-Glo, 60 h, at 10 µM, stronger effect = lower value
[5] = growth suppression of PTEN-deleted HCT116, pilot screen, cell-based, HCT116 clonal line, CellTiter-Glo (AID 824); settings: 60 h, at 10 µM, stronger effect = lower value;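 note: 0% = 20 µM Hyamine control and 100% = vehicle cell control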
[6] = inhibitors of the yeast RAM network, pilot screen, dse1pr::URA3 reporter, 5-FOA selection (AID 869;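 active = inhibition over a set limit, the all-compound mean plus 3 SD, in both replicate runs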;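 note: 0% = DMSO wells with no growth and 100% = 10 µM 1-NA-PP1 with full growth; RAM network block rescues cells from 5-FOA so hits raise OD615 growth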); settings: S. cerevisiae dse1pr::URA3 5-FOA growth, OD615, 2 d; at 10 µM; stronger effect = higher value; strain carries analog-sensitive mutant Cbk1 kinase
[7] = RAM signaling pathway blockade in yeast – S. cerevisiae, Pdr1DBD-CYC8 efflux-inhibited sensitized strain, primary screen (AID 1298;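 active = RAM network inhibition above 8.4% in each of two replicates, 3 SD over the compound average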;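 note: 0% = DMSO untreated cells without growth and 100% = 10 µM 1-NA-PP1 full growth; higher means more yeast growth rescued from 5-FOA killing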); settings: S. cerevisiae cbk1-as DSE1-URA3 strain, 5-FOA growth OD615, 2 d; at 50 µM; stronger effect = higher value

COC(=O)C1C(=O)c2c([nH]c(C(=O)OC3CCCCCC3)c2C)CC1C (stereo not drawn)
inactive: growth inhibition [1] 1.09% | growth inhibition [2] 2.59% | viability increase [3] -2.6% | viability [4] 102% | viability [5] 91.1% | inhibition [6] 1.3% | RAM network inhibition [7] 3.01%

CCOc1ccc(-c2nc(-c3ccccc3)no2)cc1OCC
inactive: growth inhibition [1] -16.6% | growth inhibition [2] -29.6% | viability increase [3] 2.12% | viability [4] 106% | viability [5] 91% | inhibition [6] 3.66% | RAM network inhibition [7] 5.86%

Cn1c(=O)oc2cc(S(=O)(=O)N3CCCC(C(=O)NCc4cccs4)C3)ccc21 (stereo not drawn)
inactive: growth inhibition [1] 2.14% | growth inhibition [2] 2.64% | viability increase [3] -1.73% | viability [4] 100% | viability [5] 93.4% | inhibition [6] 2.51% | RAM network inhibition [7] 6.45%

CC(=O)Nn1cc2c(c1-c1ccccc1)c(=O)n(C)c(=O)n2C
inactive: growth inhibition [1] -10% | growth inhibition [2] -3.13% | viability increase [3] 1.16% | viability [4] 93% | viability [5] 87.2% | inhibition [6] 1.5% | RAM network inhibition [7] 3.01%

CCCOC(=O)c1ccc(NC(=O)c2ccoc2C)cc1
inactive: growth inhibition [1] -3.79% | growth inhibition [2] 1.33% | viability increase [3] 0.94% | viability [4] 75.5% | viability [5] 78% | inhibition [6] 2.72% | RAM network inhibition [7] 4.37%

COc1ccc(N(CC(=O)Nc2cccc(SC)c2)S(C)(=O)=O)cc1Cl
inactive: growth inhibition [1] -4.88% | growth inhibition [2] -9.05% | viability increase [3] -6.18% | viability [4] 77.7% | viability [5] 80.6% | inhibition [6] 0.975% | RAM network inhibition [7] 3.03%

OCCCc1nc2n(n1)C(c1ccccc1)C=C(c1ccccc1)N2 (stereo not drawn)
inactive: growth inhibition [1] -7.07% | growth inhibition [2] 1.69% | viability increase [3] -2.67% | viability [4] 97.1% | viability [5] 89.1% | inhibition [6] 0.59% | RAM network inhibition [7] 0.53%

CC(=O)Nc1nnc(SCC(=O)NCCOc2ccccc2)s1
inactive: growth inhibition [1] -0.45% | growth inhibition [2] -7.88% | viability increase [3] -0.85% | viability [4] 98.9% | viability [5] 96.7% | inhibition [6] 0.52% | RAM network inhibition [7] 4.66%

CCOC(=O)N1CCC(N2CC34C=CC(O3)C(C(=O)Nc3ccc(F)cc3)C4C2=O)CC1 (stereo not drawn)
inactive: growth inhibition [1] -4.45% | growth inhibition [2] -3.7% | viability increase [3] 1.43% | viability [4] 105% | viability [5] 101% | inhibition [6] 0.885% | RAM network inhibition [7] 6.68%

O=C(C1CC1)N1CCc2cc(Br)cc(S(=O)(=O)N3CCN(c4ccccn4)CC3)c21
inactive: growth inhibition [1] -13.2% | growth inhibition [2] -14.6% | viability increase [3] -2.17% | viability [4] 91% | viability [5] 91.5% | inhibition [6] 1.29% | RAM network inhibition [7] 5.52%

CN1CCN(c2cc(=O)n(-c3ccc(Cl)cc3)c(=O)[nH]2)CC1
inactive: growth inhibition [1] -1.55% | growth inhibition [2] -1.23% | viability increase [3] 0.27% | viability [4] 108% | viability [5] 102% | inhibition [6] 0.42% | RAM network inhibition [7] 2.42%

CCCc1cc(C(=O)Nc2sc(C(C)=O)c(C)c2C(=O)OCC)no1
inactive: growth inhibition [1] -18.8% | growth inhibition [2] -30.5% | viability increase [3] -4.9% | viability [4] 86.2% | viability [5] 78.4% | inhibition [6] 1.46% | RAM network inhibition [7] 3.25%

O=C(CSc1ncnc2c1oc1ccccc12)Nc1cccc(C(F)(F)F)c1
inactive: growth inhibition [1] -12.2% | growth inhibition [2] -15.6% | viability increase [3] 1.15% | viability [4] 86.3% | viability [5] 84% | inhibition [6] 3.52% | RAM network inhibition [7] 7.32%

Cc1cc(-c2nc3ncccc3o2)ccc1NC(=O)CC(C)C
inactive: growth inhibition [1] -3.98% | growth inhibition [2] -5.53% | viability increase [3] -0.17% | viability [4] 108% | viability [5] 90% | inhibition [6] 1.06% | RAM network inhibition [7] 0.92%

CC(C)C(NS(=O)(=O)c1ccc2c(c1)oc(=O)n2C)C(=O)N1CCN(Cc2ccccc2)CC1 (stereo not drawn)
inactive: growth inhibition [1] -5.8% | growth inhibition [2] -20.3% | viability increase [3] -3.99% | viability [4] 88.9% | viability [5] 92% | inhibition [6] 2.62% | RAM network inhibition [7] -2.73%

O=C(NCC1CCCO1)c1ccc(CS(=O)(=O)c2ccc(Br)cc2)o1 (stereo not drawn)
inactive: growth inhibition [1] -9.31% | growth inhibition [2] -13.1% | viability increase [3] -1.53% | viability [4] 97.8% | viability [5] 97.9% | inhibition [6] 1.06% | RAM network inhibition [7] 2.45%

CCSC1=C(C#N)C(c2ccc(F)cc2)CC(=O)N1 (stereo not drawn)
inactive: growth inhibition [1] 5.18% | growth inhibition [2] -4.98% | viability increase [3] 1% | viability [4] 93.4% | viability [5] 101% | inhibition [6] 0.48% | RAM network inhibition [7] 2.29%

CCOC(=O)CC1C(=O)NCCN1C(=O)c1cc2c(=O)n3cccc(C)c3nc2s1 (stereo not drawn)
inactive: growth inhibition [1] -11% | growth inhibition [2] -11.3% | viability increase [3] -3.53% | viability [4] 98% | viability [5] 98.8% | inhibition [6] -0.035% | RAM network inhibition [7] -1.37%

O=C(Nc1nccs1)c1cc(S(=O)(=O)N2CCCCC2)ccc1Cl
inactive: growth inhibition [1] -6.76% | growth inhibition [2] -16.1% | viability increase [3] 0.46% | viability [4] 99.7% | viability [5] 88.6% | inhibition [6] 1.89% | RAM network inhibition [7] 4.88%

CCn1c(SCC(=O)N2CCOCC2)nc(O)cc1=O
inactive: growth inhibition [1] -6.62% | growth inhibition [2] -12.7% | viability increase [3] -0.84% | viability [4] 105% | viability [5] 103% | inhibition [6] 2.59% | RAM network inhibition [7] 1.54%

CC(=N)C1=C(O)CC(C)(C)CC1=O
inactive: growth inhibition [1] -7.31% | growth inhibition [2] -1.06% | viability increase [3] 0.77% | viability [4] 94.9% | viability [5] 105% | inhibition [6] 1.49% | RAM network inhibition [7] 2.39%

Cn1c(=NC(=O)C2CC2)sc2cc(F)cc(F)c21
inactive: growth inhibition [1] -0.79% | growth inhibition [2] 8.89% | viability increase [3] -4.58% | viability [4] 91.3% | viability [5] 92.6% | inhibition [6] 1.81% | RAM network inhibition [7] 7.52%

CCNc1ccc(C(=O)OCC)cc1NC(=O)c1cccc(N(C)C)c1
inactive: growth inhibition [1] -8.58% | growth inhibition [2] 2.37% | viability increase [3] -5.51% | inhibition [6] 0.385% | RAM network inhibition [7] 2.72%
active: viability [4] 18.4% | viability [5] 19.1%

O=P(O)(CCc1ccccn1)CN1CCOCC1
inactive: growth inhibition [1] -17.5% | growth inhibition [2] -15.6% | viability increase [3] 1.31% | viability [4] 92.6% | viability [5] 92.5% | inhibition [6] 2.73% | RAM network inhibition [7] 1.09%
